The source made the active and inactive calls.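 How the source made its calls: active means inhibition of at least 50%; inactive means inhibition below 50%.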

One may read the inhibition as the relative decrease from the control value, in per cent.

Diacylglycerol lipase-beta (Mus musculus), sequence (Q91WC9 whole entry, looked up): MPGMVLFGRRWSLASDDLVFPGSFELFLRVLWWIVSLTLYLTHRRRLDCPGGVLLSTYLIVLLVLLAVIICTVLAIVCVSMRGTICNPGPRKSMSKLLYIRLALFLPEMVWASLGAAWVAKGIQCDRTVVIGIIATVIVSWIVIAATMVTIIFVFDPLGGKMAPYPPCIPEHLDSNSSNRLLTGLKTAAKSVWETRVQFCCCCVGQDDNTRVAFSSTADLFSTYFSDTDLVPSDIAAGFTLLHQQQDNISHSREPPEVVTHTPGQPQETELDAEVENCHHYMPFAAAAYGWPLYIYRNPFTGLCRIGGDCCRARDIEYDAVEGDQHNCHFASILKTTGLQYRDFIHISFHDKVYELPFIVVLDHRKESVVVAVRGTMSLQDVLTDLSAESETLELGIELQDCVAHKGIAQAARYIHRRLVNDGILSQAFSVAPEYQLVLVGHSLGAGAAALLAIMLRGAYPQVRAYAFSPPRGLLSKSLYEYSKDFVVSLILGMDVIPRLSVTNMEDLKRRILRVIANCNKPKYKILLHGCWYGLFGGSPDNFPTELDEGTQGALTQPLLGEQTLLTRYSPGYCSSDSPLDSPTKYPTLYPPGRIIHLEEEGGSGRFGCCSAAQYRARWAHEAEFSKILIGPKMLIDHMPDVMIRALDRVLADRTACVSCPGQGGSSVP

The target in the assay is Diacylglycerol lipase-beta (Mus musculus) (UniProt Q91WC9). Kind of assay: blocking of probe labeling on DAGLb – biochemical, gel-based fluorescence, overexpressed mouse, set 3, late-stage follow-up (AID 602300). To be noted: HEK293T membrane mDAGLb, gel ABPP fluorescence; at 1 µM; stronger effect = higher value. The procedure, abridged:
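Test system: HEK293T membranes with overexpressed mouse DAGLb; Amount: 0.3 mg/mL membrane protein; Technique: SDS-PAGE with in-gel fluorescence scan, band integrated optical density; Schedule: 30 min compound plus 30 min probe, 37 °C; Measure: percent inhibition of DAGLb band versus DMSO and blank-gel references; Medium: Dulbecco's PBS (DPBS).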
For `O=C(c1ccc(-c2ccc(-c3cn(C(=O)N4CCCCC4c4ccccc4)nn3)cc2)cc1)N1CCCCC1` (configuration not stated), the inhibition is 0% (inactive).
Regarding `O=C(N1CCCCC1Cc1ccccc1)n1cc(-c2ccc(-c3cccc(CO)c3)cc2)nn1` (configuration not stated), the inhibition was 84%.
For `O=C(O)c1cccc(-c2ccc(-c3cn(C(=O)N4CCCCC4Cc4ccccc4)nn3)cc2)c1` (configuration not stated) the value was 50%; for `O=C(O)c1cccc(-c2ccc(-c3cn(C(=O)N4CCCCC4CCc4ccccc4)nn3)cc2)c1` (configuration not stated), 4% (inactive).
For `O=C(c1cccc(-c2ccc(-c3cn(C(=O)N4CCCCC4c4ccccc4)nn3)cc2)c1)N1CCCCC1` (configuration not stated) the value was 0% (inactive); for `O=C(c1ccc(-c2ccc(-c3cn(C(=O)N4CCCCC4Cc4ccccc4)nn3)cc2)cc1)N1CCCCC1` (configuration not stated), 39% (inactive); for `O=C(N1CCCCC1c1ccccc1)n1cc(-c2ccc(-c3cccc(CO)c3)cc2)nn1` (configuration not stated), 0% (inactive).
For `O=C(O)c1cccc(-c2ccc(-c3cn(C(=O)N4CCCCC4c4ccccc4)nn3)cc2)c1` (configuration not stated), the inhibition is 6% (inactive).
For `O=C(O)c1ccc(-c2ccc(-c3cn(C(=O)N4CCCCC4CCc4ccccc4)nn3)cc2)cc1` (configuration not stated), the inhibition was 1% (inactive).
For the compound `O=C(N1CCCCC1c1ccccc1)n1cc(-c2ccc(-c3ccc(CO)cc3)cc2)nn1` (configuration not stated), the inhibition is 0% (inactive).
Consider `O=C(N1CCCCC1c1ccccc1)n1cc(-c2ccc(-c3ccccc3CO)cc2)nn1` (configuration not stated), for which the inhibition was 0% (inactive).
With `NC(=O)c1ccc(-c2ccc(-c3cn(C(=O)N4CCCCC4c4ccccc4)nn3)cc2)cc1` (configuration not stated) the figure was 0% (inactive).

(Values after PubChem BioAssay AID602300 (The Scripps Research Institute Molecular Screening Center, 2012).)
